Values joined by “and” are separate entries in the source; they are usually repeats but may differ in a detail not shown here. Equal values may be shown once.

In one experiment the test system is Mus musculus. Put plainly: In vivo antitumor activity against P-388 Leukemia cell line in female BDF1 mice after oral administered dose of 25 mg/kg. Type of experiment: functional. Summed up:
(§1)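 Female BDF1 mice, 17-23 g, five per group, inoculated intraperitoneally with 10^6 P-388 cells. Oral dosing once daily for 9 days, beginning 1 day after implantation. Activity is % T/C, the median survival time of treated mice relative to controls.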
In the case of `O=C1OC(n2c(=O)c(F)cn(C3CCCO3)c2=O)c2ccccc21` (stereo not drawn), the T/C was 104%.

Take `O=C1OC(n2cc(F)c(=O)[nH]c2=O)c2ccccc21` (stereo not drawn): the T/C came out at 118%.

For `Cc1ccccc1C(=O)n1c(=O)c(F)cn(C2OC(=O)c3ccccc32)c1=O` (stereo not drawn), the T/C worked out at 113%.

Turning to `O=C1OC(n2c(=O)[nH]cc(F)c2=O)c2ccccc21` (stereo not drawn), the T/C amounted to 111%.

Take `O=c1[nH]c(=O)n(C2CCCO2)cc1F` (stereo not drawn) [TEGAFUR]: the T/C was 115%.

`CC(=O)n1cc(F)c(=O)n(C2OC(=O)c3ccccc32)c1=O` (stereo not drawn): the T/C amounted to 106%.

Regarding `O=C1OC(n2cc(F)c(=O)n(C3OC(=O)c4ccccc43)c2=O)c2ccccc21` (stereo not drawn), the T/C is listed as 97%.

A further experiment deals with Mus musculus. Nature of the experiment: In vivo antitumor activity against P-388 Leukemia cell line in female BDF1 mice after oral administered dose of 100 mg/kg. Format: functional. The procedure, abridged:
as §1
In turn, `O=C1OC(n2c(=O)c(F)cn(C3CCCO3)c2=O)c2ccccc21` (stereo not drawn) registered a T/C of 115%.

In turn, `O=C1OC(n2cc(F)c(=O)[nH]c2=O)c2ccccc21` (stereo not drawn) returned a T/C of 129%.

Molecule `Cc1ccccc1C(=O)n1c(=O)c(F)cn(C2OC(=O)c3ccccc32)c1=O` (stereo not drawn) displayed a T/C of 102%.

Take `O=C1OC(n2c(=O)[nH]cc(F)c2=O)c2ccccc21` (stereo not drawn): the T/C amounted to 120%.

Turning to `O=c1[nH]c(=O)n(C2CCCO2)cc1F` (stereo not drawn) [TEGAFUR], the T/C came to 136%.

`CC(=O)n1cc(F)c(=O)n(C2OC(=O)c3ccccc32)c1=O` (stereo not drawn) yielded a T/C of 104%.

`O=C1OC(n2cc(F)c(=O)n(C3OC(=O)c4ccccc43)c2=O)c2ccccc21` (stereo not drawn) yielded a T/C of 102%.

The test system of the next experiment is Mus musculus. Nature of the experiment: In vivo antitumor activity against Meth A cell line in female […] mice after oral administered dose of 200 mg/kg. Type of experiment: functional.
As to `O=C1OC(n2c(=O)[nH]cc(F)c2=O)c2ccccc21` (stereo not drawn), the T/C was 7% and 19%.

The subject of another experiment is Mus musculus. Nature of the experiment: In vivo antitumor activity against Meth A cell line in female BALB/c mice after oral administered dose of 200 mg/kg; death.
For the molecule `O=C1OC(n2cc(F)c(=O)[nH]c2=O)c2ccccc21` (stereo not drawn), the T/C entry was “death”.

As for `O=c1[nH]c(=O)n(C2CCCO2)cc1F` (stereo not drawn) [TEGAFUR], the T/C result is listed as “death”.

In the next experiment the test system is Mus musculus. Put plainly: In vivo antitumor activity against MH 134 cell line in female […] mice after oral administered dose of 25 mg/kg. Format: functional.
As for `O=C1OC(n2cc(F)c(=O)[nH]c2=O)c2ccccc21` (stereo not drawn), the T/C is given as 50%.

For `O=C1OC(n2c(=O)[nH]cc(F)c2=O)c2ccccc21` (stereo not drawn), the T/C is 77%.

Molecule `O=c1[nH]c(=O)n(C2CCCO2)cc1F` (stereo not drawn) [TEGAFUR] returned a T/C of 100%.

Another experiment relates to Mus musculus. Nature of the experiment: In vivo antitumor activity against MH 134 cell line in female […] mice after oral administered dose of 200 mg/kg. Type of experiment: functional.
The molecule `O=C1OC(n2cc(F)c(=O)[nH]c2=O)c2ccccc21` (stereo not drawn) registered a T/C of 8%.

The molecule `O=C1OC(n2c(=O)[nH]cc(F)c2=O)c2ccccc21` (stereo not drawn) displayed a T/C of 17%.

With `O=c1[nH]c(=O)n(C2CCCO2)cc1F` (stereo not drawn) [TEGAFUR], the T/C is on record as 32%.

The next experiment concerns Mus musculus. Put plainly: In vivo antitumor activity against P-388 Leukemia cell line in female BDF1 mice after oral administered dose of 200 mg/kg. Type of experiment: functional. The procedure, abridged:
as §1
As to `O=C1OC(n2c(=O)c(F)cn(C3CCCO3)c2=O)c2ccccc21` (stereo not drawn), the T/C was determined as 111%.

As for `O=C1OC(n2cc(F)c(=O)[nH]c2=O)c2ccccc21` (stereo not drawn), the T/C is 124%.

As for `Cc1ccccc1C(=O)n1c(=O)c(F)cn(C2OC(=O)c3ccccc32)c1=O` (stereo not drawn), the T/C amounted to 109%.

Take `O=C1OC(n2c(=O)[nH]cc(F)c2=O)c2ccccc21` (stereo not drawn): the T/C was 102%.

As to `O=c1[nH]c(=O)n(C2CCCO2)cc1F` (stereo not drawn) [TEGAFUR], the T/C is 106%.

On to `CC(=O)n1cc(F)c(=O)n(C2OC(=O)c3ccccc32)c1=O` (stereo not drawn), for which the T/C was 111%.

`O=C1OC(n2cc(F)c(=O)n(C3OC(=O)c4ccccc43)c2=O)c2ccccc21` (stereo not drawn) displayed a T/C of 102%.

In the next experiment the test system is Mus musculus. Nature of the experiment: In vivo antitumor activity against Meth A cell line in female […] mice after oral administered dose of 150 mg/kg. Format: functional.
Turning to `O=C1OC(n2cc(F)c(=O)[nH]c2=O)c2ccccc21` (stereo not drawn), the T/C amounted to 7%.

`O=C1OC(n2c(=O)[nH]cc(F)c2=O)c2ccccc21` (stereo not drawn): the T/C was 19%.

On to `O=c1[nH]c(=O)n(C2CCCO2)cc1F` (stereo not drawn) [TEGAFUR], for which the T/C is 23%.

The next experiment relates to Mus musculus. Nature of the experiment: In vivo antitumor activity against MH 134 cell line in female […] mice after oral administered dose of 150 mg/kg. Type of experiment: functional.
`O=C1OC(n2cc(F)c(=O)[nH]c2=O)c2ccccc21` (stereo not drawn) came in with a T/C of 22%.

The molecule `O=C1OC(n2c(=O)[nH]cc(F)c2=O)c2ccccc21` (stereo not drawn) showed a T/C of 37%.

Regarding `O=c1[nH]c(=O)n(C2CCCO2)cc1F` (stereo not drawn) [TEGAFUR], the T/C is 50%.

The next experiment has as its system Mus musculus. Put plainly: In vivo antitumor activity against P-388 Leukemia cell line in female BDF1 mice after oral administered dose of 50 mg/kg. Format: functional. Summed up:
as §1
In turn, `O=C1OC(n2c(=O)c(F)cn(C3CCCO3)c2=O)c2ccccc21` (stereo not drawn) yielded a T/C of 109%.

In the case of `O=C1OC(n2cc(F)c(=O)[nH]c2=O)c2ccccc21` (stereo not drawn), the T/C amounted to 116%.

For `Cc1ccccc1C(=O)n1c(=O)c(F)cn(C2OC(=O)c3ccccc32)c1=O` (stereo not drawn), the T/C was 99%.

With `O=C1OC(n2c(=O)[nH]cc(F)c2=O)c2ccccc21` (stereo not drawn), the T/C worked out at 104%.

`O=c1[nH]c(=O)n(C2CCCO2)cc1F` (stereo not drawn) [TEGAFUR] showed a T/C of 104%.

The molecule `CC(=O)n1cc(F)c(=O)n(C2OC(=O)c3ccccc32)c1=O` (stereo not drawn) displayed a T/C of 97%.

`O=C1OC(n2cc(F)c(=O)n(C3OC(=O)c4ccccc43)c2=O)c2ccccc21` (stereo not drawn): the T/C worked out at 104%.

The subject of a further experiment is Mus musculus. Nature of the experiment: In vivo antitumor activity against Meth A cell line in female BALB/c mice after oral administered dose of 50 mg/kg.
For the molecule `O=C1OC(n2cc(F)c(=O)[nH]c2=O)c2ccccc21` (stereo not drawn), the T/C came out at 26%.

`O=C1OC(n2c(=O)[nH]cc(F)c2=O)c2ccccc21` (stereo not drawn) came in with a T/C of 37%.

A further experiment deals with Mus musculus. Nature of the experiment: In vivo antitumor activity against MH 134 cell line in female […] mice after oral administered dose of 50 mg/kg. Format: functional.
With `O=C1OC(n2cc(F)c(=O)[nH]c2=O)c2ccccc21` (stereo not drawn), the T/C was found to be 34%.

In the case of `O=C1OC(n2c(=O)[nH]cc(F)c2=O)c2ccccc21` (stereo not drawn), the T/C stood at 45%.

The molecule `O=c1[nH]c(=O)n(C2CCCO2)cc1F` (stereo not drawn) [TEGAFUR] yielded a T/C of 64%.
